A selection: hits, their analogues and other compounds. The true share with any hit is near 2.5%.
ADAM17 inh – inhibits human ADAM17 | P78536 | recombinant ADAM17, EDANS/DABCYL FRET peptide cleavage | inhibition, % at 6.95 µM | hit rate 0.83% among 370,000;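 active = inhibition above the mean of compounds lying between control limits plus 3 SD, set per campaign, cut at about 8.5% in these data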
NR2E3 ag-1 – activates human photoreceptor nuclear receptor NR2E3 | Q9Y5X4 | hit rate 0.12% among 320,000 | GST-NR2E3/biotin-RetCOR TR-FRET, 1536-well | AID 2300 | inhibition of corepressor binding, % at 4.78 µM;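 active = percent inhibition above the cutoff of mean plus 3 SD of all tested compounds, set per screening campaign, cut at about 20% in these data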
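System: GST-NR2E3 and biotin-RetCOR proteins; probe or stimulus: 7 nM biotin-RetCOR; doses: compound at 4.8 µM, single dose; schedule: Compound–protein incubation for 5 h at 4 °C; detection: time-resolved FRET; read-out: percent inhibition; controls: biotin wells as high control, 0.6% DMSO wells as low control; format: 1536-well plates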
KLK7 zymogen act – proKLK7 (human) activation, primary screen | P49862 | purified proKLK7, EDANS-DABCYL substrate fluorescence; 100% is mature enzyme control, 0% vehicle | activation, % at 7 µM | hit rate 0.9% among 370,000;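 active = activation above the mean of all tested compounds plus 3 SD, computed per campaign excluding outliers beyond control limits, cut at about 13% in these data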
Target sequence (P49862 whole entry, looked up): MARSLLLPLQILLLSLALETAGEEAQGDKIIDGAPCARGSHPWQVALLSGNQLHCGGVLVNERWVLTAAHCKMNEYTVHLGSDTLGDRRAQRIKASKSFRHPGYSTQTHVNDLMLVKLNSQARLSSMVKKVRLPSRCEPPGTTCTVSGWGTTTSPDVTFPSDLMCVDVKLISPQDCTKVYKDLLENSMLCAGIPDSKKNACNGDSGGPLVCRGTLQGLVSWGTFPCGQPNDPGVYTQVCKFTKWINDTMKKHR
JMJD2C inh – human JMJD2C demethylase inhibition; GST-JMJD2C(1-420) H3K9me3 demethylation, DELFIA europium; AID 2099; inhibition, % at 2.35 µM; hit rate 0.069% among 330,000; Q9H3R0;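 active = more than half of a compound's replicate wells show inhibition beyond 50%, single wells judged on their own value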;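 note: signal counts dimethyl H3K9 product captured on neutravidin plate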
Target sequence (Q9H3R0 1-420 limits assumed): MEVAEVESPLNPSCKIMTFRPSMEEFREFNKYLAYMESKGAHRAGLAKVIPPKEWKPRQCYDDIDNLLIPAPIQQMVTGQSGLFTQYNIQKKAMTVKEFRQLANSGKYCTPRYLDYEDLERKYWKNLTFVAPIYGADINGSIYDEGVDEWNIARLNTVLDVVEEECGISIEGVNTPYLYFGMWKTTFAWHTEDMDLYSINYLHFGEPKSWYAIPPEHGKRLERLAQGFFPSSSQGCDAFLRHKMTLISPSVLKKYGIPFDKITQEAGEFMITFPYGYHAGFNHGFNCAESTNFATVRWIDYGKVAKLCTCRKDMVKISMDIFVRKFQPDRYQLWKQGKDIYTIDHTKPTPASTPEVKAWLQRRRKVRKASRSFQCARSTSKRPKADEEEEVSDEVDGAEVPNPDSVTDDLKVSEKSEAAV
NR2E3 ag-2 – activates human NR2E3 receptor | hit rate 0.35% among 360,000 | CHO-S Gal4-NCOR/VP16-NR2E3 two-hybrid, luciferase | Q9Y5X4 | inhibition of corepressor binding, % at 3.98 µM;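 active = inhibition above the mean of all tested compounds plus 3 SD, cut at about 70% in these data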;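 note: higher means lower luciferase signal from less NR2E3 corepressor binding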
ADAM10 inh – inhibits human ADAM10; recombinant ADAM10, EDANS/DABCYL FRET peptide cleavage, 3 h; O14672; hit rate 0.62% among 370,000; inhibition, % at 7 µM;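 active = inhibition above a per-campaign cutoff equal to the mean of compounds falling between control-based bounds plus 3 SD, cut at about 20% in these data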
NR2E3 ag confirm – confirmation of human NR2E3 agonists | shares compounds with NR2E3 ag-2 | CHO-S mammalian two-hybrid NR2E3-NCOR, luciferase luminescence | inhibition, % at 3.98 µM | hit rate 51% among 2,300;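 active = average inhibition above a cutoff equal to the mean inhibition of all tested compounds plus one SD, cut at about 70% in these data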
GAL4-VP16 luc – counter-screen for NR2E3 agonists: GAL4-VP16 reporter inhibitors | hit rate 29% among 2,300 | CHO-S GAL4-VP16 luciferase reporter, luminescence | inhibition, % at 3.98 µM | shares compounds with NR2E3 ag-2;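 active = mean inhibition above a cutoff equal to the average over all tested compounds plus one standard deviation, cut at about 70% in these data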;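 note: luciferase from a UAS reporter driven by GAL4-VP16 transactivation; higher means less reporter light so more repression of VP16 activity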
Numbers stand for hits; . = inactive; / = no result given.

SMILES	ADAM17 inh	NR2E3 ag-1	KLK7 zymogen act	JMJD2C inh	NR2E3 ag-2	ADAM10 inh	NR2E3 ag confirm	GAL4-VP16 luc
CN(CC(=O)Nc1ccc(F)cc1)C(=O)c1ccc(OCc2ccccc2)cc1	.	/	.	/	.	.	/	/
CCOc1cc(CNCc2ccccc2)ccc1OCc1ccc(Cl)cc1	.	.	.	.	.	.	/	/
NC(=O)c1nn(-c2ccccc2)nc1NC(=O)CSc1nnnn1-c1ccc(Cl)cc1	.	.	.	.	92.2	.	97.4	.
CCOc1ccc(C(=O)Nc2nnc(NC(=S)Nc3ccccc3)s2)cc1	.	.	.	.	.	.	/	/
Cc1ccc2nc3c(cc(C(=O)NCCN4CCOCC4)c(=N)n3CCCN3CCOCC3)c(=O)n2c1	/	.	/	.	.	/	/	/
OC(Cc1ccnc2ccccc12)C(Cl)(Cl)Cl (stereo unspecified)	.	/	.	/	.	.	.	.
CC(C)[C@@H]1C(=O)N[C@H](Cc2cn(S(=O)(=O)c3ccccc3)c3ccccc23)C(=O)N1C	.	/	/	/	/	.	/	/
CC(=O)c1cccc(NS(=O)(=O)c2ccc(-c3cnc(C4CC4)o3)cc2)c1	.	.	.	.	101	.	95	82
O=C(COc1ccccc1C(=O)O)Nc1cccc2ccccc12	.	/	.	.	.	.	/	/
COC(=O)c1cc(C(=O)OCC(=O)c2ccc3c(c2)NC(=O)CO3)cc([N+](=O)[O-])c1	.	/	.	/	.	.	/	/
Cc1cccc(NC(=O)C2CCCN(S(=O)(=O)c3cccc4nsnc34)C2)n1 (stereo unspecified)	.	.	.	.	.	.	/	/
COc1cccc(CNC(=O)[C@H]2CCCN2C(=O)[C@H]2CCCN2C(=O)N2CCOCC2)c1	.	/	.	/	/	.	/	/
Cc1ccc(-c2nc(NC(=O)CSc3nnnn3-c3ccccc3)ns2)cc1	.	.	.	.	72.9	.	99.9	.
CC1CCC2C(=O)N(c3ccc(Cc4ccncc4)cc3)C(=O)C2C1 (stereo unspecified)	.	.	.	.	.	.	76.6	.
CN(C(=O)COc1ccccc1C(=O)NCCOc1ccccc1)c1ccccc1	.	.	.	.	76.6	.	80.3	.
COc1ccc(N2CCN(C(=O)c3cc4c(s3)-c3ccccc3OC4)CC2)cc1	.	.	.	.	.	.	/	/
O=C(CN1CCOCC1)Nc1nc(-c2ccc(Cl)cc2)cs1	.	.	.	.	.	.	/	/
CCC(C)NC(=O)c1oc2ccc(S(=O)(=O)N3CCC4(CC3)OCCO4)cc2c1C (stereo unspecified)	.	.	.	.	.	.	/	/
Cc1cc(C)nc(NS(=O)(=O)c2ccc(N/C=C\C(=O)c3ccc(Cl)cc3)cc2)n1	.	.	.	.	.	.	/	/
COc1ccc(S(=O)(=O)N2CCOCC2)cc1NC(=O)CSc1nnc(C2CC2)n1N	.	.	.	.	.	.	/	/
COC(=O)C1(C(=O)OC)c2cc3c(cc2CN(S(=O)(=O)c2ccc(C)cc2)C1CC(C)=O)OCO3 (stereo unspecified)	.	/	.	/	/	.	/	/
O=C(C1=C(c2ccccc2)C(=O)c2ccccc2C1=O)c1ccccc1	.	/	.	.	77.5	.	98.6	92.7
COc1cccc(C=Nc2ccc3c(c2)OCCO3)c1O	/	.	/	.	74	/	.	.
CCOC(=O)[C@@]12CN(C(=O)OC(C)(C)C)CC=C1N(Cc1ccc(OC)cc1)C(=O)[C@H]2CC(=O)N1CCOCC1	.	/	.	/	/	.	/	/
CCN(C(=O)COC(=O)CCC(=O)c1ccc(C)cc1)c1c(N)n(Cc2ccccc2)c(=O)[nH]c1=O	.	/	.	/	.	.	/	/
SMILES	ADAM17 inh	NR2E3 ag-1	KLK7 zymogen act	JMJD2C inh	NR2E3 ag-2	ADAM10 inh	NR2E3 ag confirm	GAL4-VP16 luc
O=C1CC(NS(=O)(=O)c2ccccc2)CN1c1ccc2c(c1)OCCO2 (stereo unspecified)	.	.	.	.	.	.	/	/
O=C(Nc1ccccc1C(=O)Nc1nnc(C(F)(F)F)s1)c1ccccc1	.	.	.	.	72.0	.	99.3	93.5
O=C(N[C@H]1C[C@@H]2O[C@@H](CO)CC[C@@H]2O[C@@H]1CCc1ccc(-c2cccnc2)cc1)c1cccc(F)c1	.	/	.	/	/	.	/	/
c1cncc(-c2ccc3ncnc(NCc4ccc5c(c4)OCO5)c3c2)c1	.	/	.	/	.	.	/	/
O=C(CSc1nnc(-c2ccccc2)n1Cc1ccco1)Nc1ccc(Oc2ccccc2)cc1	.	/	.	/	/	.	/	/
O=c1cc(CSc2ccc(Cl)cc2)nc(-c2ccccn2)[nH]1	.	.	.	.	101	.	98	.
CC12CCC(C(=O)N(CSC(=S)N/N=C\c3ccccc3O)C1=O)C2(C)C (stereo unspecified)	.	.	.	.	91	.	.	.
CC(=O)N1CCc2cc(S(=O)(=O)NCc3ccc(C)cc3)ccc21	.	.	.	.	.	.	.	.
COc1cc(OC)c(OC)cc1CNC(=O)c1ccc(COc2ccccc2)cc1	.	.	.	.	.	.	.	.
Cc1cc(C)cc(NS(=O)(=O)c2ccc(-c3cnc(C4CC4)o3)cc2)c1	.	.	.	.	.	.	.	.
CC(C)(C)c1cc(C(=O)C[n+]2ccc(C(=O)NCCCO)cc2)cc(C(C)(C)C)c1O	.	.	.	.	.	.	/	/
CC(O)CC(C(=O)NNc1ccccc1)C(=O)NNc1ccccc1 (stereo unspecified)	.	.	.	.	.	.	.	.
CCCCc1c(O)nc2sc3cc(OC)ccc3n2c1=O	.	.	.	.	.	.	/	/
Cc1cc(N2CCN(C)CC2)nc2ccc(NC(=S)N3CCN(c4ccc(F)cc4)CC3)cc12	.	.	.	.	.	.	/	/
Cc1onc(-c2ccccc2Cl)c1C(=O)N1CCN(S(=O)(=O)c2ccc(F)c(F)c2)CC1	.	.	.	.	.	.	/	/
CC(=O)c1ccc(-c2cccc3nccn23)cc1	.	/	.	/	.	.	/	/
COc1ccc(/C=C2/SC(=S)N(CCCC(=O)Nc3cccc(O)c3)C2=O)cc1	.	.	.	.	.	.	.	.
Cc1ccc(-c2csc3ncnc(SCc4ccc(C(=O)O)cc4)c23)cc1	.	.	.	/	.	.	/	/
Cc1nc2ccc(C(=O)N3c4ccccc4N=C(c4ccc5c(c4)OCO5)C3C(=O)NCc3ccccc3)cc2[nH]1 (stereo unspecified)	.	/	.	/	/	.	/	/
N#Cc1cnc(=S)n(-c2cc(C(F)(F)F)cc(C(F)(F)F)c2)c1N	.	/	.	/	.	.	/	/
COc1ccc(C2Nc3ccccc3C(=O)N2NC(=O)c2ccccc2)cc1OC (stereo unspecified)	.	.	.	.	.	.	/	/
O=C(Nc1cccc(S(=O)(=O)N2CCCCC2)c1)c1ccccc1NS(=O)(=O)c1ccc(F)cc1	.	.	.	.	86	.	98	71
Clc1ccc(SCc2cc(N3CCOCC3)nc(-c3ccccn3)n2)cc1	.	.	.	.	95	.	.	.
O=S(=O)(c1cccs1)N1CCN(CC(O)COc2cc(Cl)ccc2Cl)CC1 (stereo unspecified)	.	.	.	.	89	.	96	78

Screening data deposited in PubChem BioAssay by several laboratories.
